Experiments:
Assay type in all cases: functional
[1] = system: L1210; assay: Anti tumor activity against L1210 leukemia in tissue culture and the molar concentration required to reduce the number of L1210 cells; settings: Mus musculus, L1210, read-out: ID50
How it was run: (§1)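 L1210 leukemia cells in tissue culture were incubated with the test drug for 2 days and the cell number was then assessed. ID50 is the molar drug concentration that reduces the number of L1210 cells by 50%.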

[2] = system: Mus musculus; assay: Antimalarial activity against Plasmodium berghei strain in mice (Mus musculus) by parentral route and change in mean survival time in days was determined at 160 mg/kg subcutaneous dose
How it was run: (§2)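 Normal drug-sensitive P. berghei strain in mice. Test agents dissolved or suspended in peanut oil and given as a single sc dose 72 h postinfection, five mice per dose group. ΔMST = mean survival time of treated mice minus that of controls (days). 60-day survivors are excluded from the treated mean and scored as cured. Minimum active response is a 100% increase in MSTT.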

[3] = system: Mus musculus; assay: Antimalarial activity against Plasmodium berghei strain in mice (Mus musculus) by parentral route and change in mean survival time in days was determined at 320 mg/kg subcutaneous dose; how it was run: as §2
[4] = system: Mus musculus; assay: Antimalarial activity against Plasmodium berghei strain in mice (Mus musculus) by parentral route and change in mean survival time in days was determined at 80 mg/kg subcutaneous dose; how it was run: as §2
[5] = system: Mus musculus; assay: Antimalarial activity against Plasmodium berghei strain in mice (Mus musculus) by parentral route and change in mean survival time in days was determined at 40 mg/kg subcutaneous dose; how it was run: as §2
[6] = system: Mus musculus; assay: Antimalarial activity against Plasmodium berghei strain in mice (Mus musculus) by parentral route and change in mean survival time in days was determined at 640 mg/kg subcutaneous dose; how it was run: as §2
[7] = system: L1210; assay: Anti tumor activity against L1210 leukemia in tissue culture and the molar concentration required to reduce the number of L1210 cells by 50% was determined.; settings: Mus musculus, L1210, read-out: ID50; how it was run: as §1

| IC50 [1] [µM] | Structure (SMILES) | Delta MST [2] [days] | Delta MST [3] [days] | Delta MST [4] [days] | Delta MST [5] [days] | Delta MST [6] [days] | IC50 [7] [µM] |
| --- | --- | --- | --- | --- | --- | --- | --- |
| 0.11 | Nc1nc(N)c2cc(S(=O)(=O)c3ccc4ccccc4c3)ccc2n1 |  |  |  |  |  |  |
|  | CONc1nc(N)nc2ccc(S(=O)(=O)c3ccc4ccccc4c3)cc12 | 9.1 | 12.7 | 5.7 | 3.9 |  |  |
|  | NNc1nc(N)nc2ccc(Sc3cccc(C(F)(F)F)c3)cc12 | 6.9 | 11.9 | 3.1 | 0.5 | 15.7 |  |
|  | Nc1nc(NO)c2cc(S(=O)(=O)c3ccc4ccccc4c3)ccc2n1 | 11.1 | 14.1 | 8.9 | 6.1 | 15.3 |  |
|  | NNc1nc(N)nc2ccc(S(=O)(=O)c3ccc4ccccc4c3)cc12 | 2.3 | 3.5 | 1.3 | 0.5 | 4.5 |  |
|  | CONc1nc(N)nc2ccc(Sc3cccc(C(F)(F)F)c3)cc12 | 9.7 |  | 6.9 | 5.7 |  | 24 |
|  | CN(N)c1nc(N)nc2ccc(S(=O)(=O)c3ccc4ccccc4c3)cc12 | 4.3 | 7.1 | 2.3 | 0.5 | 10.7 |  |
|  | ONc1nc(NO)c2cc(Sc3cccc(C(F)(F)F)c3)ccc2n1 | 9.7 | 10.7 | 3.1 | 1.7 |  |  |
|  | CN(N)c1nc(N)nc2ccc(Sc3cccc(C(F)(F)F)c3)cc12 | 12.3 |  | 8.9 | 5.7 |  |  |
|  | Nc1nc(NO)c2cc(Sc3cccc(C(F)(F)F)c3)ccc2n1 | 8.1 | 10.3 | 5.1 | 3.5 |  |  |
|  | O=S(=O)(c1ccc2ccccc2c1)c1ccc2nc(NO)nc(NO)c2c1 | 5.9 | 8.1 | 3.3 | 1.1 | 10.7 |  |
